According to publication PMC8921320 (The Journal of Biological Chemistry, 2022):
pKd: −log10 of the molar value. Values joined by “and” are separate entries in the source; they are usually repeats but may differ in a detail not shown here. Identical values can stand only once. Like-named read-outs stand apart in the source and are kept apart here. Square brackets hold non-standard residues; d marks the D form. Peptide text beside a SMILES is read from it. Orn(N5-OH,N5-Ac) = CC(=O)N(O)CCC[C@H](N)C(=O)O

How the values were obtained:
[1] = target: T1, EcoFepA (Escherichia coli, UniProt P05825, A720C); assay: Fluorescence quenching binding, EcoFepA-FM sensor
T1 sequence (P05825 23-746 A720C): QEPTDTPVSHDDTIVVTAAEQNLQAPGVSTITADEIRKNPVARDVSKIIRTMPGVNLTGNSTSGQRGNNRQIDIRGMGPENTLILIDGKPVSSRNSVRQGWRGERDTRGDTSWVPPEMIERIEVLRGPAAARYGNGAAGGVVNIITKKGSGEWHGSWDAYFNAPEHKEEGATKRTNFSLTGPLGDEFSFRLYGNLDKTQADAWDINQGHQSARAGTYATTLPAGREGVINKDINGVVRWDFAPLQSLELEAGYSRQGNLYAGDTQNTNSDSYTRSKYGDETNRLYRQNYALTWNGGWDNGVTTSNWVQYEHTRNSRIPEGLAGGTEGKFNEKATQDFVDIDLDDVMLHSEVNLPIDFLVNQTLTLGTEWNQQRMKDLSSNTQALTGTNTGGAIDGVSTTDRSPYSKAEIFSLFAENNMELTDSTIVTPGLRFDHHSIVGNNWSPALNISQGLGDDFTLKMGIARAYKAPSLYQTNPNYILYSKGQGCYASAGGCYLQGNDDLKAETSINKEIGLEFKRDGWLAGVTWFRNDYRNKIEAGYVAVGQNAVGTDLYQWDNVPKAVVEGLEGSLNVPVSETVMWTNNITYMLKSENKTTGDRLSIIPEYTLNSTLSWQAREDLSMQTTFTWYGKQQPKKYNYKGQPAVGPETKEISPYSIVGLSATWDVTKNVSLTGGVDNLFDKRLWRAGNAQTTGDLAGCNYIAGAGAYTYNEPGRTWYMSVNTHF

[2] = target: T2, EcoFepB (Escherichia coli, UniProt P0AEL6, T297C); assay: Fluorescence quenching binding, purified EcoFepB-FM sensor
T2 sequence (P0AEL6 27-318 T297C): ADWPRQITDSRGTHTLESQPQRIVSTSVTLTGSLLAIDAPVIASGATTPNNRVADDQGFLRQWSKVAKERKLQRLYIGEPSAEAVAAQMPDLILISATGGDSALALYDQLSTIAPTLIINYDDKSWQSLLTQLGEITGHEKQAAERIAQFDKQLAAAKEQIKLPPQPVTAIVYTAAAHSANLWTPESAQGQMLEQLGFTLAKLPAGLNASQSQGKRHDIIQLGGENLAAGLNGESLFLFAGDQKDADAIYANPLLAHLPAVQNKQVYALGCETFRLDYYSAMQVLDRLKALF
How it was run: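 His-tagged T297C FepB expressed from pET28 in E. coli and purified by metal affinity chromatography. Labeled with 5 μM fluorescein maleimide at pH 6.77 for 15 min, then repurified by gel filtration. Apo or ferric siderophores added at increasing concentrations, with three quenching determinations per concentration. Mean values fitted to a single-site binding model to give KD.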

[3] = tested on: AbaFepA; format: binding, Acinetobacter baumannii
[4] = tested on: EcoCir; assay: Fluorescence quenching binding, EcoCir-FM sensor; parameters: species or system Escherichia coli
How it was run: (§1)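 Cys-mutant receptor made in E. coli hosts (entA, tonB+ or ΔtonB) grown in iron-deficient MOPS at 37 °C to late exponential phase. Cells washed in 50 mM NaHPO₄ pH 6.7, labeled in situ with 5 μM fluorescein maleimide for 15 min at 37 °C, quenched with 100 μM β-mercaptoethanol, then resuspended in PBS + 0.2% glucose. Binding used 2.5 × 10⁷ cells in 2 ml, stirred at 37 °C. Iron complex added stepwise; 520 nm emission quenching read in triplicate; 1-F/F₀ vs [ligand] fitted to single-site model for KD.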

[5] = tested on: AbaPirA; assay: Fluorescence quenching binding, AbaPirA-FM sensor; parameters: species or system Acinetobacter baumannii
How it was run: as §1

[6] = tested on: EcoFiu; assay: Fluorescence quenching binding, EcoFiu-FM sensor; parameters: species or system Escherichia coli
How it was run: as §1

[7] = tested on: AbaPiuA; assay: Fluorescence quenching binding, AbaPiuA-FM sensor; parameters: species or system Acinetobacter baumannii
How it was run: as §1

[8] = target: T3, KpnIroN (Klebsiella pneumoniae, UniProt A0ACD7U953, T234C); assay: Fluorescence quenching binding, KpnIroN-FM sensor
T3 sequence (A0ACD7U953 25-724 T234C): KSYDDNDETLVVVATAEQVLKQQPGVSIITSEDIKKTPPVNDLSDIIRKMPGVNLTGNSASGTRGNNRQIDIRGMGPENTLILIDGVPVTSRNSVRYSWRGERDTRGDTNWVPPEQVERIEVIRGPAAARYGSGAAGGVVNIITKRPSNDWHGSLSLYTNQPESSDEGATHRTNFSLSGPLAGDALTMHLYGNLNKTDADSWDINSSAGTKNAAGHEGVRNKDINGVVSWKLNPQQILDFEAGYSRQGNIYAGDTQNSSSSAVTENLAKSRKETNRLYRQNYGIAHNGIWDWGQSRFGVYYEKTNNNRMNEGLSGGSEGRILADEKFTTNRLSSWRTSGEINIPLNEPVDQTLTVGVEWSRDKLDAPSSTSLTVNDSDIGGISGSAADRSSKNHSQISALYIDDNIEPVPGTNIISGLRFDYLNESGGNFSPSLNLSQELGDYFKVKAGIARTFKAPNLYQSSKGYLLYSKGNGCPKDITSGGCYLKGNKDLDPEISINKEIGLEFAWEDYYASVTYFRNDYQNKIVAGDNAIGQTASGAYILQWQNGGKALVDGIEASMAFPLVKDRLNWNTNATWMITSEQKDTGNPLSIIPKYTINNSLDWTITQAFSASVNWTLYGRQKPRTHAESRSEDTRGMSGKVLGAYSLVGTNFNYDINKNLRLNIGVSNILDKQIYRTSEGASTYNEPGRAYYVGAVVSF
How it was run: as §1

[9] = target: T4, EcoIutA (Escherichia coli, UniProt B7LI14, T574C); assay: Fluorescence quenching binding, EcoIutA-FM sensor
T4 sequence (B7LI14 26-733 T574C): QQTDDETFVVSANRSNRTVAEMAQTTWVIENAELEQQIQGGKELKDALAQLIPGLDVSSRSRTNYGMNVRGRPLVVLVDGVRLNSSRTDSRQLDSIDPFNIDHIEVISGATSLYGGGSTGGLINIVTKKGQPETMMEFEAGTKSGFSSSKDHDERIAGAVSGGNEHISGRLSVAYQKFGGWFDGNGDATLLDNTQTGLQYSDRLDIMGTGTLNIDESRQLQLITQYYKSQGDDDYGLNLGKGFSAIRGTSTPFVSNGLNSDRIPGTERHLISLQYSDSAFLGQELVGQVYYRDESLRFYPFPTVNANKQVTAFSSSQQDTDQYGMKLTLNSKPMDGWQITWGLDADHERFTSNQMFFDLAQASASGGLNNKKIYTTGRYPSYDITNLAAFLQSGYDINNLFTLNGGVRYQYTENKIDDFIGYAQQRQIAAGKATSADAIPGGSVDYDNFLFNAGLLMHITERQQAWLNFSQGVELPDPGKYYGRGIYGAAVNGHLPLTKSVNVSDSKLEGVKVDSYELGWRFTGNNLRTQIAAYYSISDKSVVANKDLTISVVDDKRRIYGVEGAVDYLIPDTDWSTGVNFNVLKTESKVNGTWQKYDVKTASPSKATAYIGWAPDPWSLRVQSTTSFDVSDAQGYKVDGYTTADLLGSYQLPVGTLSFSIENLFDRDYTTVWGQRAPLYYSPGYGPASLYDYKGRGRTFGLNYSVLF

[10] = target: human siderocalin (HsaSCN) (Homo sapiens, UniProt P80188, Q148C); assay: Fluorescence quenching binding, purified HsaSCN-FM sensor; settings: HsaSCN-FM (Q128C), purified protein
[11] = target: T5, PaeFpvA (Pseudomonas aeruginosa, UniProt P48632, T660C); assay: Fluorescence quenching binding, PaeFpvA-FM sensor
T5 sequence (P48632 44-815 T660C): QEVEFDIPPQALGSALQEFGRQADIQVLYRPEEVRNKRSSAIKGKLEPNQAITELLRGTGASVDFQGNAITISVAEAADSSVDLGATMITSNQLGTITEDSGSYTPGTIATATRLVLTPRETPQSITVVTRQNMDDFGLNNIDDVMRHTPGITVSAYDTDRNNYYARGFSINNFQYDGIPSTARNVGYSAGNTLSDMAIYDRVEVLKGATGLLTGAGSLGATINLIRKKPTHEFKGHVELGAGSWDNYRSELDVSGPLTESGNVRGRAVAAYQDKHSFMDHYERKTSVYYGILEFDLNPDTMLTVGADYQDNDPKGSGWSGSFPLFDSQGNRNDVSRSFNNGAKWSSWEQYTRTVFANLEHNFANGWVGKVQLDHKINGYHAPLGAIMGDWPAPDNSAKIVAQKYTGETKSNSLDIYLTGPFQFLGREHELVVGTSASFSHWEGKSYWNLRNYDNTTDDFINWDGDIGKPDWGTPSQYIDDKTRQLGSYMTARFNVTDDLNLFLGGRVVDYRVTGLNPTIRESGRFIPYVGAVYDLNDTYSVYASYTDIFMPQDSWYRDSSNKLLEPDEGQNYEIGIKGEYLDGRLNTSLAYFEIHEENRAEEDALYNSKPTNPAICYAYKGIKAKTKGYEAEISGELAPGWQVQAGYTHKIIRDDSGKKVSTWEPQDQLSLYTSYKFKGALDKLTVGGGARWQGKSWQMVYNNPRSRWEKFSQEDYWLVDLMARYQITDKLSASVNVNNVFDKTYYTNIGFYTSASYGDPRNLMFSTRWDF
How it was run: as §1

[12] = target: T1, EcoFepA; settings: cited from earlier work
[13] = target: T3, KpnIroN; settings: cited from earlier work
[14] = tested on: Iron-deficient Gram-negative bacteria, with maximally expressed chromosomal FepA; settings: cited from earlier work
[15] = target: KpnFyuA (Klebsiella pneumoniae, UniProt A4GZD6, S653C); assay: Fluorescence quenching binding, KpnFyuA-FM sensor; settings: 50% quenching

Sequence of human siderocalin (HsaSCN) (P80188 21-198 Q148C): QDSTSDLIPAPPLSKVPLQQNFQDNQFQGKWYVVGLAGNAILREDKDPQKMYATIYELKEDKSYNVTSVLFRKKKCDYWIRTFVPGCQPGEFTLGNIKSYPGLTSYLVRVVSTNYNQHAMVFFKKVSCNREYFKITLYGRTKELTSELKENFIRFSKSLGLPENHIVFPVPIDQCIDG

O=C(N[C@H]1COC(=O)[C@@H](NC(=O)c2cccc(O)c2O)COC(=O)[C@@H](NC(=O)c2cccc(O)c2O)COC1=O)c1cccc(O)c1O [Ent, enterobactin]
pKd [1]: 7.57 | binding (in words) [2]: bound

CC(C)(O/N=C(\C(=O)N[C@@H]1C(=O)N2C(C(=O)[O-])=C(C[N+]3(CCNC(=O)c4ccc(O)c(O)c4Cl)CCCC3)CS[C@H]12)c1csc(N)n1)C(=O)O [FDC, cefidericol]
binding (in words) [3]: bound | binding (in words) [4]: bound | binding (in words) [5]: bound | binding (in words) [6]: bound | binding (in words) [7]: bound | binding (in words) [8]: bound

CC(=O)N([O-])CCC[C@@H]1NC(=O)CNC(=O)CNC(=O)CNC(=O)[C@H](CCCN([O-])C(C)=O)NC(=O)[C@H](CCCN([O-])C(C)=O)NC1=O.[Fe+3] [Fc, ferrichrome] (cyclo(GGG[Orn(N5-OH,N5-Ac)][Orn(N5-OH,N5-Ac)][Orn(N5-OH,N5-Ac)]))
binding (in words) [9]: did not measurably bind | pKd [10]: 6.96

CC(=O)N(O)CCCC[C@H](NC(=O)CC(O)(CC(=O)N[C@@H](CCCCN(O)C(C)=O)C(=O)O)C(=O)O)C(=O)O.[Fe+3] [FeAbn, ferric aerobactin]
pKd ([9]; EcoIutA-FM sensor, fluorescence quenching): 8.22

O=C(O)c1cccc(O)c1O.[Fe+3] [FeDHB]
binding (in words) [6]: did not bind | binding (in words) [11]: weakly bound | binding (in words) [2]: bound | pKd [10]: 6.48

O=C(N[C@H]1COC(=O)[C@@H](NC(=O)c2cccc(O)c2O)COC(=O)[C@@H](NC(=O)c2cccc(O)c2O)COC1=O)c1cccc(O)c1O.[Fe+3] [FeEnt, ferric enterobactin]
fold higher affinity for FeEnt than for FeGEnt ([1]; EcoFepA-FM): ~300 fold | pKd ([3]; AbaFepA-FM sensor, fluorescence quenching): ~7.60 and 7.77 | binding (in words) [4]: bound | binding (in words) [6]: bound | binding (in words) [11]: weakly bound | pKd ([2]; EcoFepB-FM (T297C), purified protein): 4.37 | fold less affinity than EcoFepA ([2]; FeEnt, EcoFepB-FM vs EcoFepA): about 100 fold | pKd [10]: 7.92 to 8.00 | pKd ([12]; ref 53, 68, 69, 70): 9.40 to 10.00 | pKd ([12]; ref 53): 9.40 | pKd [13]: 9.40 | transport rate [14]: ~50 pmol/10^9 cells/min

CC(C)(C1=N[C@@](C)(C(=O)O)CS1)[C@H](O)[C@@H]1CS[C@H]([C@H]2CSC(c3ccccc3O)=N2)N1.[Fe+3] [FeYbt]
pKd [15]: 9.00 | pKd [10]: 4.96
